Our source for the RBA and Ratio values is ChEMBL document CHEMBL1133562, “Pyrazole ligands: structure-affinity/activity relationships and estrogen receptor-alpha-selective agonists” (J Med Chem, 2000).

Experiment [1] deals with Estrogen receptor beta (Homo sapiens) (UniProt Q92731). Kind of experiment: Relative binding affinity was determined for Estrogen receptor 2 using 10 nM [3H]E2 as tracer (estradiol 100%). The procedure, abridged:
(§1)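 Competitive radiometric binding with purified full-length human ERα or ERβ, 10 nM [3H]estradiol tracer. Receptor–tracer complex adsorbed on hydroxylapatite. Incubation at 0 °C for 18-24 h. RBA expressed relative to estradiol = 100%. Mean of at least 2, typically 3 or more, independent determinations (±SD); coefficient of variation 0.3.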

Experiment [2] has as its target T1, Estrogen receptor (Homo sapiens) (UniProt P03372).
T1 sequence (whole entry): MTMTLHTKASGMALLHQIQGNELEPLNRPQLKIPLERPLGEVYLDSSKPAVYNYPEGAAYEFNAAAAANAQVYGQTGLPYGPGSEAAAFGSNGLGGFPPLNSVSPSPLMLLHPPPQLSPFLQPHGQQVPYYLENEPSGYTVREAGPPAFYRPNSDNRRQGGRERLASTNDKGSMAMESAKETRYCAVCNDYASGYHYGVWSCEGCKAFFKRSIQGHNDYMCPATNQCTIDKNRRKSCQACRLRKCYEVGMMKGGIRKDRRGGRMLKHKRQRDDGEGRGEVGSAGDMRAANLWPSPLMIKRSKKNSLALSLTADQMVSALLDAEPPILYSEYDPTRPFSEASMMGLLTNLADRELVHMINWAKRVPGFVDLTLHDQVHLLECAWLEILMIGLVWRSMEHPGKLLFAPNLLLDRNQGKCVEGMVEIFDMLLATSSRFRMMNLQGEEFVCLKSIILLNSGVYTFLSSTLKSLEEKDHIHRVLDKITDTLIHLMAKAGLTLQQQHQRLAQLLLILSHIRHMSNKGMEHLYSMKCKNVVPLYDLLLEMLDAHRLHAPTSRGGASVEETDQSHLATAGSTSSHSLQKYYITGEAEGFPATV
Kind of experiment: Relative binding affinity was determined for Estrogen receptor 1 using 10 nM [3H]-E2 as tracer (estradiol 100%). In a few lines:
as §1

Experiment [3] has as its target Estrogen receptor (Homo sapiens) (UniProt Q92731+P03372). Kind of experiment: RBA ratio between ERalpha and ERbeta. The format is protein assay.

Estrogen receptor (Homo sapiens) (UniProt Q92731+P03372), sequence (Q92731 whole entry, looked up, one chain of several): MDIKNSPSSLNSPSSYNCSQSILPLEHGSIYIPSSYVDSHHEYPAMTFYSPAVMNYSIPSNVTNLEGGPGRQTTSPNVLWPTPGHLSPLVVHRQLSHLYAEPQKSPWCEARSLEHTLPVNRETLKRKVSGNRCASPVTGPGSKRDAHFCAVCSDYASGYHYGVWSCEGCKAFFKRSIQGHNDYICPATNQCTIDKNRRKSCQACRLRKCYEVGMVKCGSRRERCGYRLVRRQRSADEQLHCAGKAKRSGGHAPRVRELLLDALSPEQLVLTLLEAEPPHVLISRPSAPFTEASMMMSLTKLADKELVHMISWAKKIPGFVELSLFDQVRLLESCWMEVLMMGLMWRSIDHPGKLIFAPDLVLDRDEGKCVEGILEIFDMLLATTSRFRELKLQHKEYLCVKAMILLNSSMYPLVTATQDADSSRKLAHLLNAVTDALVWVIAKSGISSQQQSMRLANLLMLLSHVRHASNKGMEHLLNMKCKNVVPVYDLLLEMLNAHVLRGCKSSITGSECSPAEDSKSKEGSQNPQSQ
Estrogen receptor beta (Homo sapiens), sequence (Q92731 whole entry): as the sequence (Q92731 whole entry, looked up, one chain of several) above

With `CCc1c(-c2ccc(O)cc2)nn(-c2ccccc2)c1-c1ccccc1`, the figures for the RBA in experiment [1] and in experiment [2] were 0.61 and 2.6, respectively. Also, the Ratio in experiment [3] came to 4.3.
`CCc1c(-c2ccc(O)cc2)nn(-c2ccc(O)cc2)c1-c1ccc(O)cc1`: the RBA stood at 0.15 in experiment [1] and 36 in experiment [2]. In addition, the Ratio in experiment [3] came to 240.
In the same order, the values of `CCc1c(-c2ccccc2)nn(-c2ccc(O)cc2)c1-c1ccccc1` are 1.5, 3.1 and 2.1.
Turning to `CCc1c(-c2ccccc2)nn(-c2ccc(O)cc2)c1-c1ccc(O)cc1`, the RBA in experiment [1] amounted to 0.8; in experiment [2], 7. In addition, the Ratio in experiment [3] was 9.
For the compound `CC(C)Cc1c(-c2ccc(O)cc2)nn(-c2ccccc2)c1-c1ccc(O)cc1`, the RBA in experiment [1] came out at 1.4; in experiment [2] it was 56. Also, the Ratio in experiment [3] came to 40.
In the case of `CCCCc1c(-c2ccc(O)cc2)nn(-c2ccc(O)cc2)c1-c1ccc(O)cc1`, the RBA in experiment [1] turned out to be 0.18; in experiment [2], 14. Further, the Ratio in experiment [3] stood at 77.
The matching figures for `Cc1c(-c2ccc(O)cc2)nn(-c2ccccc2)c1-c1ccc(O)cc1`: 0.28, 0.76 and 2.7.
As for `CCCc1c(-c2ccc(O)cc2)nn(-c2ccc(O)cc2)c1-c1ccc(O)cc1`, the RBA in experiment [2] was 49.
With `CCCc1c(-c2ccc(O)cc2)nn(-c2ccccc2)c1-c1ccc(O)cc1`, the RBA in experiment [1] was 0.52; in experiment [2] it was 16.8. The Ratio in experiment [3] turned out to be 32.
As for `CCc1c(-c2ccc(O)cc2)nn(-c2ccccc2)c1-c1ccc(O)cc1`, the RBA in experiment [1] stood at 1.1; in experiment [2] it was 31. In experiment [3], the Ratio is 28.
On to `CCc1c(-c2ccccc2)nn(-c2ccccc2)c1-c1ccc(O)cc1`, for which the RBA in experiment [1] was found to be 0.06; in experiment [2], 0.04. In experiment [3], the Ratio came to 0.67.
As to `CC(C)c1c(-c2ccc(O)cc2)nn(-c2ccccc2)c1-c1ccc(O)cc1`, the RBA turned out to be 0.86 in experiment [1] and 5.6 in experiment [2]. In experiment [3], the Ratio is 6.5.
Turning to `CCc1c(-c2ccc(O)cc2)nn(-c2ccc(O)cc2)c1-c1ccccc1`, the RBA in experiment [1] amounted to 0.32; in experiment [2], 8.9. Moreover, in experiment [3], the Ratio was 28.
With `CC(C)Cc1c(-c2ccc(O)cc2)nn(-c2ccc(O)cc2)c1-c1ccc(O)cc1`, the RBA in experiment [1] turned out to be 0.89; in experiment [2], 75. Besides, in experiment [3], the Ratio came to 84.
With `CCCCc1c(-c2ccc(O)cc2)nn(-c2ccccc2)c1-c1ccc(O)cc1`, the figures for the RBA in experiment [1] and in experiment [2] were 0.47 and 8.7, respectively. Moreover, the Ratio in experiment [3] worked out at 19.
